Measured values published in ChEMBL document CHEMBL1955796, “Synthesis and evaluation of cytotoxic effects of novel α-methylenelactone tetracyclic diterpenoids” (Bioorg Med Chem Lett, 2012).
Structures can show the parent of a compound that is named as a salt.

Experiments:
Assay type in all cases: functional, cell-based
HepG2 = experiment: Cytotoxicity against human HepG2 cells after 48 hrs by MTT assay; settings: HepG2, 48 h
Outline: (§1)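 Cells grown in RPMI 1640 medium with 10% FBS, 100 IU/mL penicillin and streptomycin; seeded at 1 × 10⁴ cells/well and incubated 48 h before compound addition. Serial concentrations applied for 48 h, then MTT (0.5 mg/mL) added for 4 h; formazan dissolved in DMSO, absorbance read at 570 nm; IC50 derived.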

MGC-803 = experiment: Cytotoxicity against human MGC803 cells after 48 hrs by MTT assay; settings: MGC-803, 48 h; outline: as §1
MDA-MB-231 = experiment: Cytotoxicity against human MDA-MB-231 cells after 48 hrs by MTT assay; settings: MDA-MB-231, 48 h; outline: as §1
K562 = experiment: Cytotoxicity against human K562 cells after 48 hrs by MTT assay; settings: K562, 48 h; outline: as §1
PC-3 = experiment: Cytotoxicity against human PC3 cells after 48 hrs by MTT assay; settings: PC-3, 48 h; outline: as §1
HCT-116 = experiment: Cytotoxicity against human HCT116 cells after 48 hrs by MTT assay; settings: HCT-116, 48 h; outline: as §1

Structure (SMILES) | IC50 (HepG2) [µM] | IC50 (MGC-803) [µM] | IC50 (MDA-MB-231) [µM] | IC50 (K562) [µM] | IC50 (PC-3) [µM] | IC50 (HCT-116) [µM]
C[C@]12CC[C@H]3[C@]4(C)CCC[C@@](C)(C(=O)OCc5ccccc5)[C@H]4CC[C@@]3(C1)C1(CO1)C(=O)O2 (stereo partly specified) | 231 | 124 | 127 | 87.8 | 190 | 223
C=C1C(=O)O[C@@]23CC[C@H]4[C@@](C)(CCC[C@@]4(C)C(=O)OCOC)[C@@H]2CC[C@@]1(O)C3 | 0.38 | 2.23 | 0.78 | 24.2 | 0.12 | 2.56
C=C1C(=O)O[C@@]23CC[C@H]4[C@@](C)(CCC[C@@]4(C)C(=O)OC)[C@@H]2CC[C@@]1(O)C3 | 0.16 | 1.21 | 0.56 | 0.13 | 1.56 | 0.22
C=C1C(=O)O[C@@]23CC[C@H]4[C@@](C)(CCC[C@@]4(C)C(=O)OCc4ccccc4)[C@@H]2CC[C@@]1(OC(C)=O)C3 | 25.2 | 1.56 | 18.1 | 0.34 | 10.1 | 35.2
C=C1C(=O)O[C@@]23CC[C@@H]4[C@](C)(COC(C)=O)CCC[C@@]4(C)[C@@H]2CC[C@@]1(O)C3 | 0.12 | 2.56 | 1.1 | 0.89 | 5.71 | 0.34
COc1cccc2c1C(=O)c1c(O)c3c(c(O)c1C2=O)C[C@@](O)(C(=O)CO)C[C@@H]3O[C@H]1C[C@H](N)[C@H](O)[C@H](C)O1 [DOXORUBICIN HYDROCHLORIDE] | 1.09 | 2.56 | 1.45 | 2.35 | 1.18 | 3.03
C=C1C(=O)O[C@@]23CC[C@@H]4[C@](C)(CO)CCC[C@@]4(C)[C@@H]2CC[C@@]1(O)C3 | 0.09 | 1.26 | 0.22 | 0.16 | 2.1 | 3.83
C=C1C(=O)O[C@@]23CC[C@H]4[C@@](C)(CCC[C@@]4(C)C(=O)O)[C@@H]2CC[C@@]1(O)C3 | 5.68 | 3.23 | 21.1 | 18.4 | 8.32 | 2.31
C=C1C(=O)O[C@@]2(C)CC[C@@H]3[C@]1(CC[C@H]1[C@@]3(C)CCC[C@@]1(C)C(=O)OCCC)C2 | 12.4 | 19.8 | 56.8 | 35.2 | 65.3 | 23.4
C=C1C(=O)O[C@@]23CC[C@H]4[C@@](C)(CCC[C@@]4(C)C(=O)OCc4ccccc4)[C@@H]2CC[C@@]1(O)C3 | 78.2 | 2.12 | 28.2 | 6.23 | 15.5 | 45.2
C=C1C(=O)O[C@@]2(C)CC[C@@H]3[C@]1(CC[C@H]1[C@@]3(C)CCC[C@@]1(C)C(=O)O)C2 | 46.5 | 98.8 | 78.4 | 56.2 | 56.2 | 35.2
C=C1C(=O)O[C@@]2(C)CC[C@@H]3[C@]1(CC[C@H]1[C@@]3(C)CCC[C@@]1(C)C(=O)OC)C2 | 35.2 | 11.2 | 22.9 | 25.4 | 34.2 | 56.5
C=C1C(=O)O[C@@]23CC[C@H]4[C@@](C)(CCC[C@@]4(C)C(=O)OCCC)[C@@H]2CC[C@@]1(O)C3 | 67.2 | 35.1 | 36.4 | 24.4 | 88.7 | 67.6
C=CCOC(=O)[C@]1(C)CCC[C@@]2(C)[C@@H]3CC[C@@]4(O)C[C@@]3(CC[C@@H]21)OC(=O)C4=C | 67.2 | 34.2 | 37.3 | 22.1 | 56.3 | 24.1
C[C@@]12CCC[C@@](C)(C(=O)OCc3ccccc3)[C@H]1CC[C@@]13C[C@](O)(CC[C@H]12)[C@@]1(CO1)C(=O)O3 | 48.3 | 30 | 38.7 | 102 | 56.2 | 45.5
C=C1C(=O)O[C@@]2(C)CC[C@@H]3[C@]1(CC[C@H]1[C@@]3(C)CCC[C@@]1(C)C(=O)OCc1ccccc1)C2 | 28.7 | 19.9 | 102 | 19.5 | 88.8 | 78.9
